Measured values from article PMC9293343 (Chemmedchem, 2021).

Legend:
[1] = molecular target: T1, Neh1 (residues 445–523, Neh1‐ΔLZIP) domain of NRF2 (Homo sapiens, UniProt Q16236); assay: 1H-15N HSQC small-molecule titration; format: binding
T1 sequence (Q16236 445-523): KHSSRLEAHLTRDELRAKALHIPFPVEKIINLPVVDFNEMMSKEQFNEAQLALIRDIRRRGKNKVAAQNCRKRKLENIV
Method in brief: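 15N-labelled human NRF2 residues 445–523 were expressed in E. coli BL21(DE3) with TEV-cleaved MBP/His tags and used at 50 μM in 50 mM sodium phosphate pH 6.5, 150 mM NaCl, 1 mM DTT. Test compound (50 mM DMSO-d6 stock) was titrated to final 0.250, 0.750, 1.5 and 2.0 mM, with 1H-15N HSQC at each step. Combined 1HN/15N CSPs were fitted per residue by nonlinear least squares for KD.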

Neh1‐ΔLZIP = molecular target: T2, Neh1‐ΔLZIP (Homo sapiens, UniProt Q16236); format: binding; details: 0.750 mM compound 2, ARE DNA 0.10, 0.20, 0.30 mM, 50 μM protein
T2 sequence (Q16236 445-523): T1 sequence (Q16236 445-523)

O=C(O)COc1ccc(-c2ccccc2)cc1Br [Compound 2, 2‐((3‐bromo‐[1,1’‐biphenyl]‐4‐yl)oxy)acetic acid]
Kd ([1]; KD, from CSP values using equation (1), average over R499, D500, R503): 1.7 ± 0.1 mM
chemical shift change of side chain amide nitrogen Nδ2 of N482, measured value ([1]; at approximately 50–60 % protein fraction bound): 0.64 ppm
CSP, backbone amide of N482 ([1]; upon addition of compound 2): 0.04 ppm
replacement of compound by ARE DNA (competition) (Neh1‐ΔLZIP): final spectrum which is very close to the spectrum of Neh1‐ΔLZIP bound to ARE
